ChEMBL document CHEMBL4376838, “Discovery of Novel Celastrol Derivatives as Hsp90-Cdc37 Interaction Disruptors with Antitumor Activity” (J Med Chem, 2019)
The source made the active and inactive calls. The calls are words filed in the database; no cut-off is given here.

What was measured:
A549 [1] = test: Antiproliferative activity against human A549 cells assessed as inhibition of cell growth at 1.5 uM incubated for 48 hrs by MTT assay relative to control; format: functional; conditions: A549, 48 h, read-out: GI
[2] = target: T1, Hsp90 co-chaperone Cdc37 (Homo sapiens) (UniProt Q16543); test: Binding affinity to recombinant Cdc37 (unknown origin) assessed as inhibition of biotin labeled 3-[3-cyano-3-(4-fluorophenyl)prop-2-enoyl]oxypropyl(2R,4aS,6aR,6aS,14aS,14bR)-10-hydroxy-2,4a,6a,6a,9,14a-hexamethyl-11-oxo-1,3,4,5,6,13,14,14b-octahydropicene-2-carboxylate binding to enzyme at 0.25 to 0.5 uM incubated with compound for 2 hrs before or after incubation with biotin labeled 3-[3-cyano-3-(4-fluorophenyl)prop-2-enoyl]oxypropyl(2R,4aS,6aR,6aS,14aS,14bR)-10-hydroxy-2,4a,6a,6a,9,14a-hexamethyl-11-oxo-1,3,4,5,6,13,14,14b-octahydropicene-2-carboxylate for 2 hrs by pull down assay based immunoblot analysis
T1 sequence (whole entry): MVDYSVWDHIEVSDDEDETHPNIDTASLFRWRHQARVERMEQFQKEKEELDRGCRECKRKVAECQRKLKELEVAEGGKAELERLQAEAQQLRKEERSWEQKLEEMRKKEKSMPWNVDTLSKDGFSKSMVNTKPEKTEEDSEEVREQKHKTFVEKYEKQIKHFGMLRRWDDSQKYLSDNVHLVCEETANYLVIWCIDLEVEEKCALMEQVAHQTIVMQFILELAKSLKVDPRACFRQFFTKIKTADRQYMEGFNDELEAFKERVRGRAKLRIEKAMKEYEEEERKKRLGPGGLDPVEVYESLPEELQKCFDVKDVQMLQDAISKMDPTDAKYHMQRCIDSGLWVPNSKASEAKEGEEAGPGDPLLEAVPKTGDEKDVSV
How it was run: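 Recombinant Cdc37 ([…]) incubated with varying compound concentrations for 2 h, either before or after a 2 h incubation with biotinylated probe (0.5 μM) at 10 °C. Biotin alone served as control. Probe-bound protein captured on streptavidin beads, and input and bound fractions immunoblotted.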

[3] = Binding affinity to GSH in PBS at 100 uM assessed as reduction in absorption at 440 nm incubated up to 30 mins by UV absorption analysis
How it was run: (§1)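 Compound (100 μM) mixed with GSH (100 μM), Cdc37 (1.5 μM) or Hsp90 (1.5 μM) in PBS containing 1% DMSO, incubated at 37 °C for 0, 5, 15 and 30 min. UV spectra scanned 200-500 nm, with absorbance at 440 nm compared against the 0 min value (A/A0). Mean ± SD, n = 3.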

[4] = target: Heat shock protein HSP 90-alpha (Homo sapiens) (UniProt P07900); test: Binding affinity to full length Hsp90alpha (unknown origin) assessed as reduction in absorption at 440 nm reaching equilibrium within 5 mins at 100 uM by UV absorption analysis; conditions: in the assay text read “within 15 mins” for “within 5 mins”; how it was run: as §1
[5] = target: T1, Hsp90 co-chaperone Cdc37 (Homo sapiens); test: Binding affinity to full length CDC37 (unknown origin) assessed as reduction in absorption at 440 nm reaching equilibrium within 15 mins at 100 uM by UV absorption analysis; conditions: in the assay text read “within 5 mins” for “within 15 mins”; how it was run: as §1
[6] = target: T1, Hsp90 co-chaperone Cdc37 (Homo sapiens); test: Binding affinity to Cdc37 in human A549 cells assessed as inhibition of HSP90-Cdc37 interaction by measuring decrease in CDK4 protein level incubated for 12 hrs by Western blot analysis; format: cell-based
How it was run: (§2)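 A549 cells (5×10^5 per 6 cm dish) were allowed to settle 12 h, then treated with DMSO or compound at the indicated concentrations for 12 h. Lysates were adjusted to 3 mg/ml protein by BCA and resolved on 10% SDS-PAGE, then Western blotted. β-actin or Hsp90 served as the loading control. Three separate experiments, mean ± SD.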

[7] = target: T1, Hsp90 co-chaperone Cdc37 (Homo sapiens); test: Binding affinity to Cdc37 in human A549 cells assessed as inhibition of HSP90-Cdc37 interaction by measuring decrease in Bcl2 protein level at 1.25 to 5 uM incubated for 12 hrs by Western blot analysis; format: cell-based; how it was run: as §2
A549 [8] = test: Induction of morphological apoptosis in human A549 cells assessed as increase in cells with nuclear fragmentation at 0.3 to 1.2 uM incubated for 48 hrs by Hoechst 33342 and PI staining based fluorescence microscopic method; format: functional, cell-based
How it was run: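 A549 cells (4×10^5 per 6 cm dish) were grown 24 h, then exposed to compound at the indicated concentrations or DMSO for 48 h. After PBS washes, cells were stained with Hoechst 33342 (10 µg/ml) plus PI for 5 min at room temperature in the dark and imaged by fluorescence microscopy for nuclear morphology.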

A549 [9] = test: Induction of apoptosis in human A549 cells assessed as viable cells at 0.6 uM incubated for 48 hrs by Annexin V-FITC and PI staining based flow cytometric analysis (reference value: 95.5%); format: functional; conditions: A549, 48 h, read-out: Activity
A549 [10] = test: Induction of apoptosis in human A549 cells assessed as necrotic cells at 0.6 uM incubated for 48 hrs by Annexin V-FITC and PI staining based flow cytometric analysis (reference value: 1.0%); format: functional
A549 [11] = test: Induction of cell cycle arrest in human A549 cells assessed as accumulation at S phase at 0.4 uM incubated for 24 hrs by PI staining based flow cytometric analysis (reference value: 27.59%); format: functional
How it was run: (§3)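 A549 cells (4×10^5 per 6 cm dish) were grown 24 h, then exposed to compound (0.2, 0.4, 0.8 μM) or DMSO for 24 h. Cells fixed in 75% ethanol at −20 °C for at least 12 h, treated with RNase A at 37 °C for 30 min, then stained with PI for 15 min in the dark. Analysed by flow cytometry, mean ± SD, n = 3.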

A549 [12] = test: Induction of cell cycle arrest in human A549 cells assessed as accumulation at S phase at 0.8 uM incubated for 24 hrs by PI staining based flow cytometric analysis (reference value: 27.59%); format: functional; how it was run: as §3
A549 [13] = test: Antiproliferative activity against human A549 cells assessed as inhibition of cell growth at 0.5 uM incubated for 48 hrs by MTT assay relative to control; format: functional; conditions: A549, 48 h, read-out: GI
A549 [14] = test: Induction of mitochondrial membrane potential loss in human A549 cells assessed as cells with depolarized mitochondria by measuring increase in J-monomer green fluorescence intensity at 0.8 uM incubated for 24 hrs by JC1 staining based fluorescence microscopic method (reference value: 1.5%); format: functional
A549 [15] = test: Induction of mitochondrial membrane potential loss in human A549 cells assessed as cells with hyperpolarized mitochondria by measuring decrease in J-aggregates red fluorescence intensity at 0.4 uM incubated for 24 hrs by JC1 staining based fluorescence microscopic method (reference value: 98.4%); format: functional; parameters: scale not given: the % may be the effect or the level left
A549 [16] = test: Induction of mitochondrial membrane potential loss in human A549 cells assessed as cells with hyperpolarized mitochondria by measuring decrease in J-aggregates red fluorescence intensity at 0.8 uM incubated for 24 hrs by JC1 staining based fluorescence microscopic method (reference value: 98.4%); format: functional; parameters: scale not given: the % may be the effect or the level left

SMILES: CC1=C(O)C(=O)C=C2C1=CC=C1[C@@]2(C)CC[C@@]2(C)[C@@H]3C[C@](C)(C(=O)OCCCOC(=O)/C=C(\C#N)c4ccc(F)cc4)CC[C@]3(C)CC[C@]12C
- inhibition of growth at 1.5 µM (A549 [1]): 78.5%
- Activity [2]: Active
- Activity [3]: Active
- Activity [4]: Active
- Activity [5]: Active
- inhibition [6]: Dose-dependent effect
- inhibition [7]: Active
- Activity (A549 [8]): Active
- viability at 0.6 µM (A549 [9]): 71.2%
- Activity (A549 [10]): 6%
- Activity (A549 [11]): 23.34%
- Activity (A549 [12]): 23.85%
- inhibition of growth at 0.5 µM (A549 [13]): 65.1%
- Activity (A549 [14]): 26.2%
- Activity (A549 [15]): 80%
- Activity (A549 [16]): 72.8%
